Laboratory results published in ChEMBL document CHEMBL4017532, “Multifunctional Hybrid Compounds Derived from 2-(2,5-Dioxopyrrolidin-1-yl)-3-methoxypropanamides with Anticonvulsant and Antinociceptive Properties” (J Med Chem, 2017).
Calls of active or inactive are those of the source. The calls are words filed in the database; no cut-off is given here.

Experiments:
Mus musculus [1] = assay: Anticonvulsant activity in Albino Swiss CD-1 mouse assessed as protection against 6 Hz current-induced seizure at 100 mg/kg, ip pretreated up to 2 hrs followed by 6 Hz current induction for 3 secs relative to control; type: functional
[2] = molecular target: Voltage-gated inwardly rectifying potassium channel KCNH2 (Homo sapiens, UniProt Q12809); assay: Displacement of [3H]astemizole from human hERG expressed in HEK293 cell membrane at 200 uM after 90 mins by liquid scintillation counting; type: cell membranes; conditions: hek293, 1.5 h
Chain of Voltage-gated inwardly rectifying potassium channel KCNH2 (Q12809 whole entry): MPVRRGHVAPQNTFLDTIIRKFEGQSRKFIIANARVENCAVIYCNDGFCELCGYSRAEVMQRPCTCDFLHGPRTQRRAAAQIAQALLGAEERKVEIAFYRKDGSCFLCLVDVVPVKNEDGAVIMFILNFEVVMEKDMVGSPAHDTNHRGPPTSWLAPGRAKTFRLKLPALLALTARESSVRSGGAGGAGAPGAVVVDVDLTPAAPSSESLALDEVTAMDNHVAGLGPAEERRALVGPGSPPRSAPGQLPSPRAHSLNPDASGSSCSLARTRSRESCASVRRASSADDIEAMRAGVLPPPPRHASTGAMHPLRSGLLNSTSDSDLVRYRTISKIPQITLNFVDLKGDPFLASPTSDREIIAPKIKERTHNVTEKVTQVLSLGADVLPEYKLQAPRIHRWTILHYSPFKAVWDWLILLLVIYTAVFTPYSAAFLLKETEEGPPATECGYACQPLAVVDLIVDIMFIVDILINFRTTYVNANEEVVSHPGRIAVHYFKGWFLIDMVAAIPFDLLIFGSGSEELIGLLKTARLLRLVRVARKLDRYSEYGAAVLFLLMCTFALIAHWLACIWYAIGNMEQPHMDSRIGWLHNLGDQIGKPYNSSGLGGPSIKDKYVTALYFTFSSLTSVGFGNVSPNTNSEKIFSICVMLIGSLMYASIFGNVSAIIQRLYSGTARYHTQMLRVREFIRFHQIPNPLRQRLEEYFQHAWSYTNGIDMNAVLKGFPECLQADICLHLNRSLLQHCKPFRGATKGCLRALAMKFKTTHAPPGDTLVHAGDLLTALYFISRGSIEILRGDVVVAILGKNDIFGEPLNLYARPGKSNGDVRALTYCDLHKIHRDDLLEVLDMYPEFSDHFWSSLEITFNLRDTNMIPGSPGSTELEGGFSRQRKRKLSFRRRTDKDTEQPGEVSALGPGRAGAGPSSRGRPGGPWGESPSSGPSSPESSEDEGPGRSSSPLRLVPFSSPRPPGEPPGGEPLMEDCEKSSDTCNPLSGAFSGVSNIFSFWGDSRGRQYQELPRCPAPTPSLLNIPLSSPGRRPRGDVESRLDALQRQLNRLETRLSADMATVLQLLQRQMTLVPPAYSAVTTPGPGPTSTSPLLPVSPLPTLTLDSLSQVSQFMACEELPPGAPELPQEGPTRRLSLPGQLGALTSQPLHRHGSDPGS
In short: (§1)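 Radioligand binding was run as a contract service. Percent inhibition of specific labelled-ligand binding was measured at 100 μM test compound, or 200 μM for hERG.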

Mus musculus [3] = assay: Antinociceptive activity in Albino Swiss CD-1 mouse assessed as inhibition of formalin-induced inflammatory pain response administered ip 30 mins before formalin injection measured after 15 to 30 mins; type: functional; conditions: Swiss CD-1, ip
In short: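 Male CD-1 mice were given test agents ip 30 min before subcutaneous intraplantar formalin. Doses were 12.5, 25 or 50 mg/kg, or 100, 150 or 200 mg/kg for the reference. Vehicle was 1% Tween 80 at 10 mL/kg. Paw licking time was recorded in phase I (0–5 min) and phase II (15–30 min). Data are mean ± SEM of 8–10 mice, by Dunnett's test. ED50 was obtained by log-probit analysis with 95% confidence limits.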

Rattus norvegicus [4] = species: Rattus norvegicus; assay: Displacement of omega[125I]conotoxin from N-type calcium channel in rat cerebral cortex at 100 uM by scintillation spectrophotometry
In short: (§2)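 Run commercially by an outside contract lab, with the compound tested at 100 μM. The read-out was percent inhibition of binding of the radiolabelled ligand, reported as compound binding.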

Mus musculus [5] = assay: Antinociceptive activity in Albino Swiss CD-1 mouse assessed as inhibition of capsaicin-induced nociception by measuring time spent licking injected paw at 100 mg/kg, ip administered 30 mins mins prior to capsaicin challenge measured for 5 mins relative to control; type: functional; conditions: Swiss CD-1, ip
In short: (§3)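 Mice (male CD-1, 18–25 g) were pretreated ip 30 min before intraplantar capsaicin. Doses were 25, 50 or 100 mg/kg, or 100, 150 or 200 mg/kg for the reference. Vehicle was 1% Tween 80 at 10 mL/kg. Duration of nociceptive response was scored over 5 min after injection. Data are mean ± SEM of 8–10 mice, by one-way ANOVA with Dunnett's test against vehicle.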

Rattus norvegicus [6] = species: Rattus norvegicus; assay: Displacement of [3H]-batrachotoxinin from sodium channel site 2 in rat cerebral cortex at 100 uM after 60 mins by liquid scintillation spectroscopic method; in short: as §2
Mus musculus [7] = assay: Antinociceptive activity in Albino Swiss CD-1 mouse assessed as inhibition of capsaicin-induced nociception by measuring time spent licking injected paw administered ip 30 mins mins prior to capsaicin challenge measured for 5 mins; type: functional, organism-based; in short: as §3
Rattus norvegicus [8] = species: Rattus norvegicus; assay: Displacement of [3H]CGP 39653 from NMDA receptor in rat cerebral cortex at 100 uM after 60 mins by liquid scintillation counting; in short: as §1
Mus musculus [9] = assay: Analgesic activity in Albino Swiss CD-1 mouse assessed as increase in pain response latency administered at 150 mg/kg, ip treated up to 90 mins prior to tet by hot plate assay; type: functional, organism-based
In short: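 Male CD-1 mice, 18–25 g, 6–12 per group, given test agents as 1% aqueous Tween 80 suspension ip. Doses were 50, 100 or 150 mg/kg, with morphine hydrochloride at 4 mg/kg as reference. Mice were placed on the hot plate 15, 30, 45, 60 and 90 min after dosing, and latency to pain reaction was recorded.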

Cytochrome P450 3A4 = Cytochrome P450 3A4 (Homo sapiens, UniProt P08684); assay: Inhibition of human CYP3A4 assessed as reduction in luciferin-PPXE conversion to D-luciferin at 12.5 to 25 uM by luminescence assay; type: ADME
Chain of Cytochrome P450 3A4 (P08684 whole entry): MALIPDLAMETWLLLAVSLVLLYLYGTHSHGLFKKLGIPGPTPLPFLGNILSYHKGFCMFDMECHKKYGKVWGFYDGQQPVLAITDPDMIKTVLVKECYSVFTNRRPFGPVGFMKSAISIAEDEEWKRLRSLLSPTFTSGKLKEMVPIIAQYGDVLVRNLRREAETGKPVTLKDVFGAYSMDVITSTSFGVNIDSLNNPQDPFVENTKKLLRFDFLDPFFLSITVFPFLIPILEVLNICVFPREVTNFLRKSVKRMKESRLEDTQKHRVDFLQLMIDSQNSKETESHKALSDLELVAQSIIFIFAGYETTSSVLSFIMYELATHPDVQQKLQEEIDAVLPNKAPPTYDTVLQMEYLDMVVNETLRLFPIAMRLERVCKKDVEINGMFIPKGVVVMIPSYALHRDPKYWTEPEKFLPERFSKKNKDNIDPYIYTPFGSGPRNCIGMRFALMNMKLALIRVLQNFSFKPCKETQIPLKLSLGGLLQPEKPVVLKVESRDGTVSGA
In short: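 P450-Glo luminescence assays used recombinant human CYP3A4 or CYP2D6 with conversion of luciferin-PPXE to D-luciferin. Ketoconazole (CYP3A4) and quinidine (CYP2D6) served as reference inhibitors.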

[10] = Neurotoxicity in ip dosed Albino Swiss CD-1 mouse assessed as induction of motor impairment measured up to 60 secs by chimney test; type: toxicity, organism-based; conditions: in vivo
In short: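 Acute neurological toxicity after ip dosing (1% Tween 80 suspension) was assessed in the mouse chimney test. TD50 with 95% confidence limits was derived by probit analysis. Protective index is TD50 from the chimney test divided by ED50 from the MES, scPTZ or 6 Hz test.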

Mus musculus [11] = assay: Toxicity in Albino Swiss CD-1 mouse assessed as effect on spontaneous locomotar activity at 25 to 150 mg/kg, ip treated 30 mins prior to test; type: organism-based; conditions: in vivo, 0.5 h
In short: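 Male CD-1 mice were dosed ip at 25, 50, 100 or 150 mg/kg 30 min before testing and then placed singly in activity cages. Light-beam crossings were counted over 30 min in 10 min intervals.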

With `COCC(C(=O)N1CCN(c2ccc(C(F)(F)F)cc2)CC1)N1C(=O)CCC1=O` (configuration not stated) the Activity (Mus musculus [1]) was “<=75%”, the “inhibition (INH)” value [2] was “Not Active” and the ED50 (Mus musculus [3]) was 5.1 mg/kg. The inhibition (Rattus norvegicus [4]) was “inactive”, the inhibition in vivo at 100 mg/kg (Mus musculus [5]) was 59.3% and the inhibition (Rattus norvegicus [6]) was “inactive”. For the same molecule, the inhibition (Mus musculus [7]) was “Dose-dependent effect”, the inhibition (Rattus norvegicus [8]) was “inactive” and the Activity (Mus musculus [9]) was “inactive”. For the same molecule, the “inhibition (INH)” value (Cytochrome P450 3A4) was “Not Active”, the TD50 at 1 min [10] was 156 to 199 mg/kg and the Activity (Mus musculus [11]) was “Non-Toxic”.
